Tests used:
[1] = molecular target: T1, Voltage-gated L-type calcium channel (Rattus norvegicus, UniProt P22002+Q02485+P27732); test: Pseudo Hill coefficient for inhibition of [3H](+)-PN200-110 binding to GH4C1 cells under depolarized conditions (50 mM K+).; type: cell-based; settings: gh4-c1
Outline: (§1)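 Intact GH4C1 cells attached to the culture dish, competition against [3H]-(+)-PN200-110 in depolarizing Hank's buffer (50 mM K+, pH 7.4). IC50 and slope from Hill equation fit; KI = IC50/(1+[L]/KD); n = 4-6 experiments, mean ± SEM.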

[2] = molecular target: T1, Voltage-gated L-type calcium channel; test: Pseudo Hill coefficient for inhibition of [3H](+)-PN200-110 binding to calcium channels of rat cerebral cortex membrane; type: tissue-based
Outline: (§2)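 Rat cerebral cortex membranes, protein by Bradford, competition with [3H]-(+)-PN200-110. IC50 and pseudo Hill slope from Hill equation fit of specific DPM bound; KI = IC50/(1+[L]/KD); n = 4-6 experiments.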

[3] = molecular target: T1, Voltage-gated L-type calcium channel; test: Pseudo Hill coefficient for inhibition of [3H](+)-PN200-110 binding to GH4C1 cells; type: cell-based; settings: gh4-c1
Outline: (§3)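 Competition against [3H]-(+)-PN200-110 in GH4C1 membranes, protein by Bradford. IC50 and pseudo Hill slope from Hill equation fit of specific DPM bound; KI = IC50/(1+[L]/KD); n = 4-6 experiments.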

[4] = molecular target: T1, Voltage-gated L-type calcium channel; test: Inhibition of [3H](+)-PN200-110 binding to calcium channels of rat cerebral cortex membrane.; type: tissue-based; outline: as §2
[5] = molecular target: T2, Voltage-dependent L-type calcium channel subunit alpha-1C (Rattus norvegicus, UniProt P22002); test: Pseudo Hill coefficient for inhibition of [3H](+)-PN200-110 binding to calcium channels of rat heart membranes; type: cell membranes, Membrane
Outline: (§4)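 Using rat heart membranes (protein by Bradford), displacement of [3H]-(+)-PN200-110. IC50 and pseudo Hill slope from Hill equation fit; KI = IC50/(1+[L]/KD); n = 4-6 experiments.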

GH4-C1 = test: Pseudo Hill coefficient for the inhibition of Barium currents in GH4C1 cells was determined.; type: cell-based; settings: Rattus norvegicus
Outline: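 Whole-cell voltage clamp of GH4C1 rat pituitary cells cultured 2-6 days, bathed in normal Tyrode's (pH 7.4). Held at -40 mV to inactivate T-type channels. Each DHP concentration (0.03-10 µM, increasing order) equilibrated 30 s, then a 200 or 50 ms pulse to +10 mV. Currents normalized to capacitance (pA/pF); IC50 and Hill slope fitted by Hill equation; 6-7 cells.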

[6] = molecular target: T1, Voltage-gated L-type calcium channel; test: Inhibition of [3H](+)-PN200-110 binding to calcium channels of GH4C1 cells under depolarized conditions (50 mM K+).; type: cell-based; settings: gh4-c1; outline: as §1
[7] = molecular target: T2, Voltage-dependent L-type calcium channel subunit alpha-1C; test: Inhibition of [3H](+)-PN200-110 binding to calcium channels of rat heart membranes.; type: cell membranes, Membrane; outline: as §4
[8] = molecular target: T1, Voltage-gated L-type calcium channel; test: Inhibition of [3H](+)-PN200-110 binding to calcium channels of rat GH4C1 cells.; type: cell-based; settings: gh4-c1; outline: as §3
[9] = Compound was tested for its inhibition of Barium currents in GH4C1 cells.; type: functional, cell-based, Rattus norvegicus; settings: gh4-c1
[10] = molecular target: T1, Voltage-gated L-type calcium channel; test: Inhibition of [3H](+)-PN200-110 binding to calcium channels of GH4C1 cells.; type: cell-based; settings: gh4-c1; outline: as §3

T2 sequence (P22002 whole entry): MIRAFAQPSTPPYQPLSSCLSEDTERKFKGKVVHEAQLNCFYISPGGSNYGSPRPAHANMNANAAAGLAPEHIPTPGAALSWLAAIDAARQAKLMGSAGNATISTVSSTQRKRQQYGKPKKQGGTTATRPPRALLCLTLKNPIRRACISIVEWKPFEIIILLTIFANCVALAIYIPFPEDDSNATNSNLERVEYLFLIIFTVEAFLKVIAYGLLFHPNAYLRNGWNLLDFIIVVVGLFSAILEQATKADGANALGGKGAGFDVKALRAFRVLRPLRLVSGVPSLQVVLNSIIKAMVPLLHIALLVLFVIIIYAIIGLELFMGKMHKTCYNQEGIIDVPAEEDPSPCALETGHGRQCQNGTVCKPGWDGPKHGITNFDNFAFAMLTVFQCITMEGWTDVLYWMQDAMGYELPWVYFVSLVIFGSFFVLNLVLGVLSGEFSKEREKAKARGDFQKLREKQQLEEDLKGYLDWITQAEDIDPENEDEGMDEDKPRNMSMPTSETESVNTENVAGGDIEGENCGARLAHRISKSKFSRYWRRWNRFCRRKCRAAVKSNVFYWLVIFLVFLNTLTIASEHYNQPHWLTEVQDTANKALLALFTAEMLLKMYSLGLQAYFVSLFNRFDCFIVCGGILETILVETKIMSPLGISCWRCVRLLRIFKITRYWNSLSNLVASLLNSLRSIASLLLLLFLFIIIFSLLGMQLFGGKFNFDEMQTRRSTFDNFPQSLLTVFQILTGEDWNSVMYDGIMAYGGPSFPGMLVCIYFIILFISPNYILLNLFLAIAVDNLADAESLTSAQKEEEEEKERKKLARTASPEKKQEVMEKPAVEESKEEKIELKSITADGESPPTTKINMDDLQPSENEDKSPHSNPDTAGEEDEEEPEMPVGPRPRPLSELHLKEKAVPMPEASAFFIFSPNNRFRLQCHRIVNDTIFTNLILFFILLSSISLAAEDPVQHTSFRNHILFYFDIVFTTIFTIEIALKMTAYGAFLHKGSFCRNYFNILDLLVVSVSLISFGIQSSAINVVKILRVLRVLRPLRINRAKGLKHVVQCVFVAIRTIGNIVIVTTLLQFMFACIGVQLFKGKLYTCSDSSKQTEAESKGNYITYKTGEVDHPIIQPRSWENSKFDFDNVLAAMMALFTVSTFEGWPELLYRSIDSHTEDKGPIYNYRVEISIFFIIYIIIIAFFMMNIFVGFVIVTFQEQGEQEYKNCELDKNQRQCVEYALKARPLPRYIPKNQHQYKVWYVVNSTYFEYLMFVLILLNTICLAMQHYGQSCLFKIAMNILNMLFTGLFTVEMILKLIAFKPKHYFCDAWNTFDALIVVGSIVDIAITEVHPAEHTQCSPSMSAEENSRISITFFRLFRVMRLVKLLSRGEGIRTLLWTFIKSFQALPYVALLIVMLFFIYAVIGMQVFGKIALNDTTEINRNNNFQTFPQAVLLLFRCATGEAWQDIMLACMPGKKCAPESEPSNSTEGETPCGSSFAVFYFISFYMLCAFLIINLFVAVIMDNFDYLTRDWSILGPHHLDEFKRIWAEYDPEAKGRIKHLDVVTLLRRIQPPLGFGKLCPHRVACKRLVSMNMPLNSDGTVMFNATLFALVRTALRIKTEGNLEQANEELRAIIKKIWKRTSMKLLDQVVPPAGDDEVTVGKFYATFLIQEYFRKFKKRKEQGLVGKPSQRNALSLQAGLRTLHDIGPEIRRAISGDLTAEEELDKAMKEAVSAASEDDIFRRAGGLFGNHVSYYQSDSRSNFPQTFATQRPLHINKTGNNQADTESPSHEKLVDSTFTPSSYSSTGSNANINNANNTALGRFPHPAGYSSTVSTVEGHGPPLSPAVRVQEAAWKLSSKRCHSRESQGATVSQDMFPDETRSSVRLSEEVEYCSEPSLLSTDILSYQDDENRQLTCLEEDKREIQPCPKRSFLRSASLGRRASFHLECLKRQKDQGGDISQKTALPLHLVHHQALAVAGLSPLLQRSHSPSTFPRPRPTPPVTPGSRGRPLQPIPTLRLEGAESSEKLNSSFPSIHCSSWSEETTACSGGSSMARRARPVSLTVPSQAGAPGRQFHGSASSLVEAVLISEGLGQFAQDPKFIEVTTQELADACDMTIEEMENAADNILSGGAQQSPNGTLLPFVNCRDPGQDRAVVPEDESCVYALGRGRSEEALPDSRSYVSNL

COC(=O)C1=C(C)NC(C)=C(C(=O)OCCCCCCCC[N+](C)(C)C)[C@H]1c1cccc([N+](=O)[O-])c1.[I-]
nH [1]: 1.1
nH [2]: 1.6
nH [3]: 1.3
Ki [4]: 24.6 nM
nH [5]: 1.2
nH (GH4-C1): 1
Ki [6]: 129.2 nM
Ki [7]: 8 nM
Ki [8]: 11.4 nM
IC50 [9]: 1400 nM

COC(=O)C1=C(C)NC(C)=C(C(=O)OCCCCCCCC[N+](C)(C)C)C1c1cccc([N+](=O)[O-])c1.[I-] (racemic)
nH [1]: 1.3
nH [2]: 1.4
nH [3]: 1.5
Ki [4]: 37.2 nM
nH [5]: 1.1
nH (GH4-C1): 0.9
Ki [6]: 68.6 nM
Ki [7]: 99.2 nM
Ki [8]: 16.8 nM
IC50 [9]: 1500 nM

COC(=O)C1=C(C)NC(C)=C(C(=O)OCC[N+](C)(C)C)[C@H]1c1cccc([N+](=O)[O-])c1.[I-]
nH [1]: 0.9
nH [2]: 0.9
nH [3]: 0.9
Ki [4]: 1246 nM
nH [5]: 1
nH (GH4-C1): 0.4
Ki [6]: 651 nM
Ki [7]: 999 nM
Ki [8]: 1940 nM
IC50 [9]: 28100 nM

COC(=O)C1=C(C)NC(C)=C(C(=O)OCC[N+](C)(C)C)[C@@H]1c1cccc([N+](=O)[O-])c1.[I-]
nH [1]: 0.5
nH [2]: 0.8
nH [3]: 0.6
Ki [4]: 14013 nM
nH [5]: 0.9
Ki [10]: 48120 nM
nH (GH4-C1): 0.3
Ki [6]: 3988 nM
Ki [7]: 13700 nM
IC50 [9]: 271000 nM

COC(=O)C1=C(C)NC(C)=C(C(=O)OCCCCCCCC[N+](C)(C)C)[C@@H]1c1cccc([N+](=O)[O-])c1.[I-]
nH [1]: 1
nH [2]: 1
nH [3]: 1.2
Ki [4]: 717.8 nM
nH [5]: 1.1
nH (GH4-C1): 0.8
Ki [6]: 895 nM
Ki [7]: 497 nM
Ki [8]: 420 nM
IC50 [9]: 5100 nM

COC(=O)C1=C(C)NC(C)=C(C(=O)OCC[N+](C)(C)C)C1c1cccc([N+](=O)[O-])c1.[I-] (racemic)
nH [1]: 1.7
nH [2]: 1
nH [3]: 0.9
Ki [4]: 1372 nM
nH [5]: 1
Ki [10]: 2111 nM
nH (GH4-C1): 0.7
Ki [6]: 248.5 nM
Ki [7]: 1510 nM
IC50 [9]: 17700 nM
